# From ChEMBL document CHEMBL2057126, “Discovery of new inhibitors of Cdc25B dual specificity phosphatases by structure-based virtual screening” (J Med Chem, 2012)
# Calls of active or inactive are those of the source. The rule behind the calls is not given here.
# Columns and labels:
# [1] = target: T1, M-phase inducer phosphatase 1 (Homo sapiens) (UniProt P30304); experiment: (§1) Inhibition of recombinant phosphatase activity of Cdc25A catalytic domain expressed in Escherichia coli BL21(DE3) using OMFP as substrate at 100 uM after 15 mins by fluorimetric assay
# T1 sequence (whole entry): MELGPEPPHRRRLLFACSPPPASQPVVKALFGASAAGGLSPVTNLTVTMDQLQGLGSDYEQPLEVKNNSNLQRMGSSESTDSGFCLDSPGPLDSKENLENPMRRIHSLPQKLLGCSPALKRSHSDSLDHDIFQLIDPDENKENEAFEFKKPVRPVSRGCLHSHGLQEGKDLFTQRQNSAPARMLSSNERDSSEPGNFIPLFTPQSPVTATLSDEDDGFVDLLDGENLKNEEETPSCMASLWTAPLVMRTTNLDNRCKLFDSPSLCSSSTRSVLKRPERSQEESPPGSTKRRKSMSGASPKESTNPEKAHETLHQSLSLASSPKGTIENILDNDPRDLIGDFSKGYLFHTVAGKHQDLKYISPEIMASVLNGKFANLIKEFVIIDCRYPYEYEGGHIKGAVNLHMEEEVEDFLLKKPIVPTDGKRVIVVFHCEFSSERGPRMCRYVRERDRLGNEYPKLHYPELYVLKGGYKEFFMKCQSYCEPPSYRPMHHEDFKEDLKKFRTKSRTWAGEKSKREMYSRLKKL
# [2] = target: T2, M-phase inducer phosphatase 2 (Homo sapiens) (UniProt P30305); experiment: (§2) Inhibition of recombinant phosphatase activity of Cdc25B catalytic domain expressed in Escherichia coli BL21(DE3) using OMFP as substrate at 100 uM after 15 mins by fluorimetric assay
# T2 sequence (whole entry): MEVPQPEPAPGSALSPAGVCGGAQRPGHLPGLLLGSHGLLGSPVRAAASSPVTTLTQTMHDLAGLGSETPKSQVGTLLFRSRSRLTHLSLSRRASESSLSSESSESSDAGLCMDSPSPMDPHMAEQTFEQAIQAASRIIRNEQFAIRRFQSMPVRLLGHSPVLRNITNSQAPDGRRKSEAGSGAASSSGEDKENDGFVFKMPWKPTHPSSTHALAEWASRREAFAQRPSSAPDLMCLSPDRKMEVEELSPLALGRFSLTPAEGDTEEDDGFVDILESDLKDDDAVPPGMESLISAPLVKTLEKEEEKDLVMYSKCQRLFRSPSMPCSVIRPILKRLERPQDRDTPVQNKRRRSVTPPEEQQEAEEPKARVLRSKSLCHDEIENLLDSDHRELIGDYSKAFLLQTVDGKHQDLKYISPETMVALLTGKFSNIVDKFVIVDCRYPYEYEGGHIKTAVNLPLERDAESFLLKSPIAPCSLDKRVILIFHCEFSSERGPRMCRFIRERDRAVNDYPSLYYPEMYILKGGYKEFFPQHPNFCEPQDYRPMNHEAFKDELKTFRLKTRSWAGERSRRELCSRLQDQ
# [3] = target: T3, M-phase inducer phosphatase 3 (Homo sapiens) (UniProt P30307); experiment: (§3) Inhibition of recombinant phosphatase activity of Cdc25C catalytic domain expressed in Escherichia coli BL21(DE3) using OMFP as substrate at 100 uM after 15 mins by fluorimetric assay
# T3 sequence (whole entry): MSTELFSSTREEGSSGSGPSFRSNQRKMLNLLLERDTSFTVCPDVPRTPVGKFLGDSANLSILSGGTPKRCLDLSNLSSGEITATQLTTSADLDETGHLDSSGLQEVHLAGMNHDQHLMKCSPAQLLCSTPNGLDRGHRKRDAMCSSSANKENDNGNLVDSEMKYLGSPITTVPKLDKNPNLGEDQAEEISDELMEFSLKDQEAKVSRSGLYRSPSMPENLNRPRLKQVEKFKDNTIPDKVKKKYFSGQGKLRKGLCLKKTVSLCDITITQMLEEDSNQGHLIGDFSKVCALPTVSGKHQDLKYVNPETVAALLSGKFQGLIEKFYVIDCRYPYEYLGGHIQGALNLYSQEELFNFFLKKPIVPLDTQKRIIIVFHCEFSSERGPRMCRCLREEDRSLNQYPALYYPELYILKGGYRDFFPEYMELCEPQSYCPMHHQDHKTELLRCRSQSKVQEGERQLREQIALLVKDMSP
# [4] = target: T2, M-phase inducer phosphatase 2 (Homo sapiens); experiment: Reversible inhibition of recombinant phosphatase activity of Cdc25B catalytic domain expressed in Escherichia coli BL21(DE3) assessed as residual activity of enzyme measured after 10 fold dilution at 100 uM preincubated for 20 mins
# Summary of the method: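 Cdc25B (0.5 μg) preincubated 20 min at room temperature with 100 μM inhibitor or DMSO vehicle, then diluted 10-fold. Residual phosphatase activity was read after adding OMFP substrate and expressed as percent of the untreated control. Mean ± SD of three determinations.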
# [5] = target: T2, M-phase inducer phosphatase 2 (Homo sapiens); experiment: (§4) Inhibition of recombinant phosphatase activity of Cdc25B catalytic domain expressed in Escherichia coli BL21(DE3) using OMFP as substrate by spectrofluorimetric analysis
# MCF7 [6] = experiment: Growth inhibition against human MCF7 cells expressing Cdc25A-C assessed as cell viability at 20 uM after 72 hrs by MTS assay; assay type: functional, cell-based
# Summary of the method: (§5)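 MCF-7 breast, PC-3 prostate and K562 leukaemia cells treated 72 h with inhibitor or DMSO vehicle control, then cell viability measured. Values are mean ± SD of three experiments; significance by Student's t test, p ≤ 0.05.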
# PC-3 [7] = experiment: Growth inhibition against human PC3 cells expressing Cdc25A-C assessed as cell viability at 20 uM after 72 hrs by MTS assay; assay type: functional, cell-based; summary of the method: as §5
# K562 [8] = experiment: Growth inhibition against human K562 cells expressing Cdc25A-C assessed as cell viability at 20 uM after 72 hrs by MTS assay; assay type: functional, cell-based; summary of the method: as §5
# K562 [9] = experiment: Increase of ROS level in human K562 cells expressing Cdc25A-C using H2DCFDA at 20 uM after 30 mins by flow cytometry; assay type: functional, cell-based
# MCF7 [10] = experiment: Cell cycle arrest in human MCF7 cells assessed as accumulation at G1 phase at 20 uM after 24 hrs by propidium iodide staining-based flow cytometry (reference value: 81.3 +/- 0.01%); assay type: functional
# MCF7 [11] = experiment: Cell cycle arrest in human MCF7 cells assessed as accumulation at G2/M phase at 20 uM after 24 hrs by propidium iodide staining-based flow cytometry (reference value: 9.4 +/- 0.04%); assay type: functional
# MCF7 [12] = experiment: Cell cycle arrest in human MCF7 cells assessed as accumulation at S phase at 20 uM after 24 hrs by propidium iodide staining-based flow cytometry (reference value: 9.35%); assay type: functional
# K562 [13] = experiment: Increase of ROS level in human K562 cells expressing Cdc25A-C using H2DCFDA at 20 uM after 30 mins by flow cytometry in presence of DTT; assay type: functional, cell-based
# PC-3 [14] = experiment: Increase of ROS level in human PC3 cells expressing Cdc25A-C using H2DCFDA at 20 uM after 30 mins by flow cytometry; assay type: functional, cell-based
# PC-3 [15] = experiment: Increase of ROS level in human PC3 cells expressing Cdc25A-C using H2DCFDA at 20 uM after 30 mins by flow cytometry in presence of DTT; assay type: functional, cell-based
# MCF7 [16] = experiment: Cell cycle arrest in human MCF7 cells assessed as accumulation at G1 phase at 20 uM after 48 hrs by propidium iodide staining-based flow cytometry (reference value: 64.5 +/- 0.02%); assay type: functional
# MCF7 [17] = experiment: Cell cycle arrest in human MCF7 cells assessed as accumulation at S phase at 20 uM after 48 hrs by propidium iodide staining-based flow cytometry (reference value: 14.5 +/- 0.01%); assay type: functional
# MCF7 [18] = experiment: Cell cycle arrest in human MCF7 cells assessed as accumulation at G2/M phase at 20 uM after 48 hrs by propidium iodide staining-based flow cytometry (reference value: 21 +/- 0.04%); assay type: functional
# [19] = target: T2, M-phase inducer phosphatase 2 (Homo sapiens); conditions: 400 uM
# [20] = target: T2, M-phase inducer phosphatase 2 (Homo sapiens); conditions: K562, 20 uM
# MCF7 [21] = experiment: Growth inhibition against human MCF7 cells expressing Cdc25A-C assessed as cell viability at 400 uM after 72 hrs by MTS assay; assay type: functional, cell-based; summary of the method: as §5
# PC-3 [22] = experiment: Growth inhibition against human PC3 cells expressing Cdc25A-C assessed as cell viability at 400 uM after 72 hrs by MTS assay; assay type: functional, cell-based; summary of the method: as §5
# K562 [23] = experiment: Growth inhibition against human K562 cells expressing Cdc25A-C assessed as cell viability at 400 uM after 72 hrs by MTS assay; assay type: functional, cell-based; summary of the method: as §5
# MCF7 [24] = experiment: Cell cycle arrest in human MCF7 cells assessed as accumulation at G2/M phase at 400 uM after 24 hrs by propidium iodide staining-based flow cytometry (reference value: 9.4 +/- 0.04%); assay type: functional
# MCF7 [25] = experiment: Cell cycle arrest in human MCF7 cells assessed as accumulation at S phase at 400 uM after 24 hrs by propidium iodide staining-based flow cytometry (reference value: 9.35%); assay type: functional
# MCF7 [26] = experiment: Cell cycle arrest in human MCF7 cells assessed as accumulation at G1 phase at 400 uM after 24 hrs by propidium iodide staining-based flow cytometry (reference value: 81.3 +/- 0.01%); assay type: functional
# [27] = target: T2, M-phase inducer phosphatase 2 (Homo sapiens); experiment: Inhibition of Cdc25B in human K562 cells assessed as increase in Cdk1 phosphorylation at 400 uM after 24 hrs by Western blot analysis; assay type: cell-based
# Summary of the method: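 K562 cells treated 24 h with inhibitor or DMSO vehicle, lysed, and Western blotted with anti-phospho-Cdk1 (Y15) antibody; total Cdk1 detected as loading control.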
# MCF7 [28] = experiment: Cell cycle arrest in human MCF7 cells assessed as accumulation at G1 phase at 400 uM after 48 hrs by propidium iodide staining-based flow cytometry (reference value: 64.5 +/- 0.02%); assay type: functional
# MCF7 [29] = experiment: Cell cycle arrest in human MCF7 cells assessed as accumulation at S phase at 400 uM after 48 hrs by propidium iodide staining-based flow cytometry (reference value: 14.5 +/- 0.01%); assay type: functional
# MCF7 [30] = experiment: Cell cycle arrest in human MCF7 cells assessed as accumulation at G2/M phase at 400 uM after 48 hrs by propidium iodide staining-based flow cytometry (reference value: 21 +/- 0.04%); assay type: functional
# [31] = target: T2, M-phase inducer phosphatase 2 (Homo sapiens); experiment: Reversible inhibition of recombinant phosphatase activity of Cdc25B catalytic domain expressed in Escherichia coli BL21(DE3) assessed as residual activity of enzyme measured after 10 fold dilution at 100 uM preincubated for 20 mins
# [32] = target: M-phase inducer phosphatase 1 (Homo sapiens) (UniProt P30304); experiment: as §1; remark: listed apart in the source
# [33] = target: M-phase inducer phosphatase 2 (Homo sapiens) (UniProt P30305); experiment: as §2; remark: listed apart in the source
# [34] = target: M-phase inducer phosphatase 3 (Homo sapiens) (UniProt P30307); experiment: as §3; remark: listed apart in the source
# [35] = target: T4, M-phase inducer phosphatase 2 (Homo sapiens, UniProt P30305); experiment: as §4
# T4 sequence (P30305 whole entry): T2 sequence (whole entry)
# [36] = target: T5, M-phase inducer phosphatase 1 (Homo sapiens, UniProt P30304); experiment: Inhibition of recombinant phosphatase activity of Cdc25A catalytic domain expressed in Escherichia coli BL21(DE3) using OMFP as substrate by spectrofluorimetric analysis
# T5 sequence (P30304 whole entry): T1 sequence (whole entry)
# Summary of the method: (§6)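 Purified recombinant Cdc25A catalytic domain; phosphatase activity measured as OMFP hydrolysis versus inhibitor concentration to derive IC50, with Ki calculated from kinetic measurements. Results are averages ± SD of three determinations.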
# [37] = target: T5, M-phase inducer phosphatase 1; experiment: Inhibition of recombinant phosphatase activity of Cdc25A catalytic domain expressed in Escherichia coli BL21(DE3) using OMFP as substrate by Lineweaver-Burk plot analysis; summary of the method: as §6
# [38] = target: T4, M-phase inducer phosphatase 2; experiment: Competitive inhibition of recombinant phosphatase activity of Cdc25B catalytic domain expressed in Escherichia coli BL21(DE3) using OMFP as substrate by Lineweaver-Burk plot analysis
Compound,inhibition [1] [%],inhibition [2] [%],inhibition [3] [%],inhibition [5],growth inhibition (GI) (MCF7 [21]),growth inhibition (GI) (PC-3 [22]),growth inhibition (GI) (K562 [23]),Activity (MCF7 [24]) [%],Activity (MCF7 [25]) [%],Activity (MCF7 [26]) [%],inhibition [27],Activity (MCF7 [28]) [%],Activity (MCF7 [29]) [%],Activity (MCF7 [30]) [%],further results
O=C(O)CCc1c2ccc(=O)c(O)c-2oc2c(O)c(O)ccc12,100,99,99,Dose-dependent effect,,,,,,,,,,,inhibition [4]: Active; growth inhibition (GI) (MCF7 [6]): Active; growth inhibition (GI) (PC-3 [7]): Active; growth inhibition (GI) (K562 [8]): Active; Activity (K562 [9]): Active; Activity (MCF7 [10]): 68.8%; Activity (MCF7 [11]): 18.1%; Activity (MCF7 [12]): 13.1%; Activity (K562 [13]): inactive; Activity (PC-3 [14]): Active; Activity (PC-3 [15]): inactive; Activity (MCF7 [16]): 92.8%; Activity (MCF7 [17]): 2.6%; Activity (MCF7 [18]): 4.6%; inhibition [19]: Active; inhibition [20]: Active
COc1ccc(Cc2ccc3nc(O)cc(C)c3c2)cc1S(=O)(=O)O,46,41,55,Dose-dependent effect,Active,Active,Active,5.6,3.3,91.1,Active,93.5,3.2,3.3,inhibition [31]: Active
VANADATE,,,,,,,,,,,,,,,inhibition [32]: 77%; inhibition [33]: 91%; inhibition [34]: 90%
O=S(=O)(O)c1ccc(-c2nnc(-c3ccccn3)nc2-c2ccc(S(=O)(=O)O)o2)o1,41,53,35,Dose-dependent effect,Active,Active,Active,10,11.3,78.7,Active,95.4,1.8,2.9,IC50 [35]: 173 µM; IC50 [36]: 110 µM; Ki [37]: 139 µM; Ki [38]: 159 µM
